Measured values as given in ChEMBL document CHEMBL5375965, “Discovery of New Broad-Spectrum Anti-Infectives for Eukaryotic Pathogens Using Bioorganometallic Chemistry” (J Med Chem, 2023).
The source made the active and inactive calls. The rule behind the calls is not given here.

Columns and labels:
[1] = tested on: Trichuris muris; test: Antinematodal activity against Trichuris muris assessed as inhibition of worm motility at day 2 by worminator analysis; assay type: functional; settings: time 2 day
In short: (§1)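 Two adult worms per well in RPMI-1640 (25 mM HEPES, 2.0 g/L NaHCO₃, 5% heat-inactivated FBS, 1X antibiotic/antimycotic), 4 replicate wells, 6 days at 37°C, 5% CO₂. Motility recorded 60 s per plate as pixels displaced/s on days 0, 1, 2, 3 and 6. Inhibition = (1 − treated MMU/mean 1% DMSO control MMU) × 100, floored at zero. IC₅₀ from 3- and 6-point dilutions.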

[2] = tested on: Brugia pahangi; test: Antinematodal activity against Brugia pahangi assessed as inhibition of worm motility at day 3 by worminator analysis; assay type: functional; settings: time 3 day
In short: (§2)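 Single adult female worm per well in RPMI-1640 (25 mM HEPES, 2.0 g/L NaHCO₃, 5% heat-inactivated FBS, 1X antibiotic/antimycotic), 4 replicate wells, 6 days at 37°C, 5% CO₂. Motility recorded 60 s per plate on days 0, 1, 2, 3 and 6 as pixels displaced/s. Inhibition = (1 − treated MMU/mean 1% DMSO control MMU) × 100, floored at zero. IC₅₀ from 3- and 6-point dilutions.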

[3] = tested on: Brugia pahangi; test: Antinematodal activity against Brugia pahangi assessed as inhibition of worm motility measured immediately by worminator analysis; assay type: functional; in short: as §2
[4] = tested on: Candida albicans; test: Antifungal activity against Candida albicans CAAL28 infected in BALB/c mouse candidiasis model administered once daily for 3 days; assay type: functional, organism-based; settings: CAAL28, 72 h
[5] = tested on: Trichuris muris; test: Antinematodal activity against Trichuris muris assessed as inhibition of worm motility at day 5 by worminator analysis; assay type: functional; settings: time 5 day
[6] = tested on: Trichuris muris; test: Antinematodal activity against Trichuris muris assessed as inhibition of worm motility at day 6 by worminator analysis; assay type: functional; settings: time 6 day; in short: as §1
[7] = tested on: Trichuris muris; test: Antinematodal activity against Trichuris muris assessed as inhibition of worm motility measured immediately by worminator analysis; assay type: functional; in short: as §1
[8] = tested on: Candida albicans; test: Antifungal activity against Candida albicans CAAL28 infected in BALB/c mouse candidiasis model assessed as animal survival pre-infected for 1 hr followed by compound addition at 10 mg/kg administered once daily for 3 days and measured on day 4 (reference value: 25%); assay type: functional; settings: time 4 day
[9] = tested on: Brugia pahangi; test: Antinematodal activity against Brugia pahangi assessed as inhibition of worm motility at day 1 by worminator analysis; assay type: functional; settings: time 1 day; in short: as §2
[10] = tested on: Brugia pahangi; test: Antinematodal activity against Brugia pahangi assessed as inhibition of worm motility at day 2 by worminator analysis; assay type: functional; settings: time 2 day; in short: as §2
[11] = tested on: Trichuris muris; test: Antinematodal activity against Trichuris muris assessed as inhibition of worm motility at day 1 by worminator analysis; assay type: functional; in short: as §1
[12] = tested on: Brugia pahangi; test: Antinematodal activity against Brugia pahangi assessed as inhibition of worm motility at day 6 by worminator analysis; assay type: functional; settings: time 6 day; in short: as §2
[13] = tested on: Saccharomyces cerevisiae; test: Antifungal activity against Saccharomyces cerevisiae harboring heterozygous RSC9 deletion mutant assessed as sensitivity by measuring ratio of control intensity to treatment intensity by chemogenomic screening analysis relative to control; assay type: functional
[14] = tested on: Brugia pahangi; test: Antinematodal activity against Brugia pahangi infected in mongolian jirds assessed as reduction in reproductive output at 10 mg/kg, po administered twice daily for 5 days; assay type: functional, organism-based; settings: time 5.0 day
In short: (§3)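 Male jirds (5–7 weeks, 50–60 g) infected ip with 200 L3. Oral dosing in 5% glucose started 5 months post-infection; vehicle received 5% glucose. Necropsy 5 days after last dose (6 animals/treated group, 9 vehicle). Worms recovered and counted. Ex vivo MF release compared by Kruskal–Wallis/Dunn. Embryograms were scored blinded by hemocytometer, ≥200 stages per female, 6–9 females/group, and analysed by two-way ANOVA/Dunnett versus vehicle.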

[15] = tested on: Trichuris muris; test: Downregulation of mitochondrial acyl carrier reductase expression in Trichuris muris at 100 uM incubated for 2 to 3 hrs; assay type: functional; settings: time 2-3 hrs
In short: (§4)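 Adult female worms exposed in vitro to compound or 1% DMSO vehicle, then frozen at −80°C. RNA-seq reads aligned to the T. muris genome (PRJEB126, WBPS16) with STAR and counted per gene with featureCounts. Expression expressed as FPKM. Fold changes and significance relative to DMSO controls calculated with DESeq2.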

[16] = tested on: Saccharomyces cerevisiae; test: Antifungal activity against Saccharomyces cerevisiae harboring heterozygous PMP1 deletion mutant assessed as sensitivity by measuring ratio of control intensity to treatment intensity by chemogenomic screening analysis relative to control; assay type: functional
[17] = tested on: Trichuris muris; test: Downregulation of fatty acid synthase expression in Trichuris muris at 100 uM incubated for 2 to 3 hrs; assay type: functional; settings: time 2-3 hrs; in short: as §4
[18] = tested on: Brugia pahangi; test: Antinematodal activity against Brugia pahangi infected in mongolian jirds assessed as reduction in worm fecundity at 10 mg/kg, po administered twice daily for 5 days; assay type: functional, organism-based; settings: time 5.0 day; in short: as §3
[19] = tested on: Brugia pahangi; test: Antinematodal activity against Brugia pahangi by worminator analysis; assay type: functional, organism-based; in short: as §2
[20] = tested on: Trichuris muris; test: Antinematodal activity against Trichuris muris by worminator analysis; assay type: functional, organism-based; in short: as §1
[21] = tested on: Brugia pahangi; test: Antinematodal activity against Brugia pahangi infected in mongolian jirds assessed as embryos with mature lysosomes pre-infected for 5 months followed by compound addition at 10 mg/kg, po administered twice daily for 5 days; assay type: functional, organism-based; settings: time 5.0 day
In short: (§5)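 Male jirds (5–7 weeks, 50–60 g) infected ip with 200 L3. At 5 months, dosed orally in 5% glucose; vehicle received 5% glucose. Necropsy 5 days after last dose. Adult females fixed in 2.5% glutaraldehyde/2% paraformaldehyde in 0.1 M cacodylate, Spurr-embedded, ultrathin sections contrasted with uranyl substitute and lead citrate, imaged by TEM.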

[22] = tested on: Brugia pahangi; test: Antinematodal activity against Brugia pahangi infected in mongolian jirds assessed as increase in number of deformed eggs at 10 mg/kg, po administered twice daily for 5 days; assay type: functional, organism-based; settings: time 5.0 day; in short: as §3
[23] = tested on: Brugia pahangi; test: Antinematodal activity against Brugia pahangi infected in mongolian jirds assessed as tissue damage in reproductive tracts pre-infected for 5 months followed by compound addition at 10 mg/kg, po administered twice daily for 5 days; assay type: functional, organism-based; settings: time 5.0 day; in short: as §5
[24] = tested on: Brugia pahangi; test: Antinematodal activity against Brugia pahangi infected in mongolian jirds assessed as reduction in number of microfilarial release at 10 mg/kg, po administered twice daily for 5 days; assay type: functional, organism-based; settings: time 5.0 day; in short: as §3
[25] = tested on: Brugia pahangi; test: Antinematodal activity against Brugia pahangi infected in mongolian jirds assessed as deformed embryos with vacuolated spaces pre-infected for 5 months followed by compound addition at 10 mg/kg, po administered twice daily for 5 days; assay type: functional, organism-based; settings: time 5.0 day; in short: as §5
[26] = tested on: Brugia pahangi; test: Antinematodal activity against Brugia pahangi infected in mongolian jirds assessed as reduction in number of eggs at 10 mg/kg, po administered twice daily for 5 days; assay type: functional, organism-based; settings: time 5.0 day; in short: as §3
[27] = tested on: Brugia pahangi; test: Antinematodal activity against Brugia pahangi infected in mongolian jirds assessed as reduction in worm burden at 10 mg/kg, po administered twice daily for 5 days; assay type: functional, organism-based; settings: time 5.0 day; in short: as §3
[28] = tested on: Trichuris muris; test: Downregulation of acyl-CoA synthetase expression in Trichuris muris at 100 uM incubated for 2 to 3 hrs; assay type: functional; settings: time 2-3 hrs; in short: as §4
[29] = tested on: Trichuris muris; test: Downregulation of AMPK gene expression in Trichuris muris at 100 uM incubated for 2 to 3 hrs; assay type: functional; settings: time 2-3 hrs; in short: as §4
[30] = tested on: Brugia pahangi; test: Antinematodal activity against Brugia pahangi infected in mongolian jirds assessed as deformed embryos with punctate pre-infected for 5 months followed by compound addition at 10 mg/kg, po administered twice daily for 5 days; assay type: functional, organism-based; settings: time 5.0 day; in short: as §5
[31] = tested on: Trichuris muris; test: Downregulation of Hippo gene expression in Trichuris muris at 100 uM incubated for 2 to 3 hrs; assay type: functional; settings: time 2-3 hrs; in short: as §4
[32] = tested on: Saccharomyces cerevisiae; test: Antifungal activity against Saccharomyces cerevisiae harboring heterozygous RPC19 deletion mutant assessed as sensitivity by measuring ratio of control intensity to treatment intensity by chemogenomic screening analysis relative to control; assay type: functional
[33] = tested on: Saccharomyces cerevisiae; test: Antifungal activity against Saccharomyces cerevisiae harboring heterozygous YGR115C deletion mutant assessed as sensitivity by measuring ratio of control intensity to treatment intensity by chemogenomic screening analysis relative to control; assay type: functional
[34] = tested on: Trichuris muris; test: Downregulation of mTOR gene expression in Trichuris muris at 100 uM incubated for 2 to 3 hrs; assay type: functional; settings: time 2-3 hrs; in short: as §4
[35] = tested on: Trichuris muris; test: Downregulation of Wnt gene expression in Trichuris muris at 100 uM incubated for 2 to 3 hrs; assay type: functional; settings: time 2-3 hrs; in short: as §4
[36] = tested on: Saccharomyces cerevisiae; test: Antifungal activity against Saccharomyces cerevisiae harboring heterozygous PMC1 deletion mutant assessed as sensitivity by measuring ratio of control intensity to treatment intensity by chemogenomic screening analysis relative to control; assay type: functional
[37] = tested on: Brugia pahangi; test: Antinematodal activity against Brugia pahangi infected in mongolian jirds assessed as embryos with autophagolysosomes pre-infected for 5 months followed by compound addition at 10 mg/kg, po administered twice daily for 5 days; assay type: functional, organism-based; settings: time 5.0 day; in short: as §5
[38] = tested on: Brugia pahangi; test: Antinematodal activity against Brugia pahangi infected in mongolian jirds assessed as deformed embryos with globular material pre-infected for 5 months followed by compound addition at 10 mg/kg, po administered twice daily for 5 days; assay type: functional, organism-based; settings: time 5.0 day; in short: as §5
[39] = tested on: Saccharomyces cerevisiae; test: Antifungal activity against Saccharomyces cerevisiae harboring heterozygous ENP1 deletion mutant assessed as sensitivity by measuring ratio of control intensity to treatment intensity by chemogenomic screening analysis relative to control; assay type: functional
[40] = tested on: Saccharomyces cerevisiae; test: Antifungal activity against Saccharomyces cerevisiae harboring heterozygous UTP14 deletion mutant assessed as sensitivity by measuring ratio of control intensity to treatment intensity by chemogenomic screening analysis relative to control; assay type: functional
[41] = tested on: Saccharomyces cerevisiae; test: Antifungal activity against Saccharomyces cerevisiae harboring heterozygous YPR136C deletion mutant assessed as sensitivity by measuring ratio of control intensity to treatment intensity by chemogenomic screening analysis relative to control; assay type: functional
[42] = tested on: Saccharomyces cerevisiae; test: Antifungal activity against Saccharomyces cerevisiae harboring heterozygousYDL144C deletion mutant assessed as sensitivity by measuring ratio of control intensity to treatment intensity by chemogenomic screening analysis relative to control; assay type: functional
[43] = tested on: Saccharomyces cerevisiae; test: Antifungal activity against Saccharomyces cerevisiae harboring heterozygous HYP2 deletion mutant assessed as sensitivity by measuring ratio of control intensity to treatment intensity by chemogenomic screening analysis relative to control; assay type: functional

## OC(Cn1cncn1)(Cn1cncn1)c1ccc(F)cc1F [FLUCONAZOLE]
[1]
  inhibition (INH): 21%
[2]
  inhibition (INH): 11%
[3]
  inhibition (INH): 10%
[4]
  IC50: > 100 µM
[5]
  inhibition (INH): 20%
[6]
  inhibition (INH): 13%
[7]
  inhibition (INH): 6%
[8]
  Activity: >50%
[9]
  inhibition (INH): 15%
[10]
  inhibition (INH): 7%
[11]
  inhibition (INH): 6%
[12]
  inhibition (INH): 4%

## CC(C1C2CC3CC(C2)CC1C3)N(C)CC(O)(Cn1cncn1)c1ccc(F)cc1F.Cl (stereo not drawn)
[13]
  log2(ratio): -6.48
[14]
  Activity: Active
[15]
  Activity: Active
[16]
  log2(ratio): -6.54
[17]
  Activity: Active
[18]
  Activity: Active
[1]
  inhibition (INH): 42%
[19]
  IC50: 2.2 µM
[20]
  IC50: 20.4 µM
[21]
  Activity: Active
[22]
  Activity: Active
[23]
  Activity: Active
[24]
  Activity: Active
[2]
  inhibition (INH): 99%
[25]
  Activity: Active
[26]
  Activity: Active
[3]
  inhibition (INH): 100%
[5]
  inhibition (INH): 98%
[6]
  inhibition (INH): 93%
[27]
  Activity: Active
[28]
  Activity: Active
[7]
  inhibition (INH): 10%
[29]
  Activity: Active
[30]
  Activity: Active
[31]
  Activity: Active
[32]
  log2(ratio): -4.18
[33]
  log2(ratio): -4.65
[34]
  Activity: Active
[9]
  inhibition (INH): 100%
[10]
  inhibition (INH): 100%
[35]
  Activity: Active
[36]
  log2(ratio): -4.67
[37]
  Activity: Active
[11]
  inhibition (INH): 32%
[38]
  Activity: Active
[12]
  inhibition (INH): 100%

## CN(CCc1ccccc1)CC(O)(Cn1cncn1)c1ccc(F)cc1F.Cl (stereo not drawn)
[39]
  log2(ratio): -2.17
[1]
  inhibition (INH): 10%
[40]
  log2(ratio): -5.53
[2]
  inhibition (INH): 8%
[41]
  log2(ratio): -3.12
[3]
  inhibition (INH): 32%
[42]
  log2(ratio): -4.93
[5]
  inhibition (INH): 1%
[6]
  inhibition (INH): 0%
[7]
  inhibition (INH): 15%
[9]
  inhibition (INH): 19%
[10]
  inhibition (INH): 6%
[43]
  log2(ratio): -2.45
[11]
  inhibition (INH): 15%
[12]
  inhibition (INH): 14%
